Assay results taken from ChEMBL document CHEMBL1147076, “Antitumor activity of MLN8054, an orally active small-molecule inhibitor of Aurora A kinase” (Proc Natl Acad Sci U S A, 2007).

What was measured:
[1] = target: Serine/threonine-protein kinase DCLK2 (Homo sapiens) (UniProt Q8N568); experiment: Activity of human DCAMKL2 kinase at 1 uM
In short: (§1)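 Single-point kinase profiling: each kinase in a 226-kinase panel tested with compound at 1 μM and ATP at 10 μM in every assay, run by an external screening service.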

[2] = species on record: Homo sapiens; experiment: Activity of human CK2 kinase at 1 uM
[3] = target: CDK3/Cyclin E (Homo sapiens) (UniProt P24864+Q00526); experiment: Activity of human CDK3/cyclin E kinase at 1 uM; type: protein-complex assay; in short: as §1
[4] = target: Macrophage colony-stimulating factor 1 receptor (Homo sapiens) (UniProt P07333); experiment: Activity of human FMS kinase at 1 uM
[5] = species on record: Homo sapiens; experiment: Activity of human CDK5/p25 kinase at 1 uM
[6] = target: SRSF protein kinase 1 (Homo sapiens) (UniProt Q96SB4); experiment: Activity of human SRPK1 kinase at 1 uM
In short: (§2)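 Single-concentration screen across a 226-kinase panel run by an outside provider; test compound at 1 μM with 10 μM ATP in every assay. Other conditions not detailed.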

[7] = target: Tyrosine-protein kinase receptor UFO (Homo sapiens) (UniProt P30530); experiment: Inhibition of Axl kinase at 1 uM
Sequence of Tyrosine-protein kinase receptor UFO (Homo sapiens) (P30530 whole entry): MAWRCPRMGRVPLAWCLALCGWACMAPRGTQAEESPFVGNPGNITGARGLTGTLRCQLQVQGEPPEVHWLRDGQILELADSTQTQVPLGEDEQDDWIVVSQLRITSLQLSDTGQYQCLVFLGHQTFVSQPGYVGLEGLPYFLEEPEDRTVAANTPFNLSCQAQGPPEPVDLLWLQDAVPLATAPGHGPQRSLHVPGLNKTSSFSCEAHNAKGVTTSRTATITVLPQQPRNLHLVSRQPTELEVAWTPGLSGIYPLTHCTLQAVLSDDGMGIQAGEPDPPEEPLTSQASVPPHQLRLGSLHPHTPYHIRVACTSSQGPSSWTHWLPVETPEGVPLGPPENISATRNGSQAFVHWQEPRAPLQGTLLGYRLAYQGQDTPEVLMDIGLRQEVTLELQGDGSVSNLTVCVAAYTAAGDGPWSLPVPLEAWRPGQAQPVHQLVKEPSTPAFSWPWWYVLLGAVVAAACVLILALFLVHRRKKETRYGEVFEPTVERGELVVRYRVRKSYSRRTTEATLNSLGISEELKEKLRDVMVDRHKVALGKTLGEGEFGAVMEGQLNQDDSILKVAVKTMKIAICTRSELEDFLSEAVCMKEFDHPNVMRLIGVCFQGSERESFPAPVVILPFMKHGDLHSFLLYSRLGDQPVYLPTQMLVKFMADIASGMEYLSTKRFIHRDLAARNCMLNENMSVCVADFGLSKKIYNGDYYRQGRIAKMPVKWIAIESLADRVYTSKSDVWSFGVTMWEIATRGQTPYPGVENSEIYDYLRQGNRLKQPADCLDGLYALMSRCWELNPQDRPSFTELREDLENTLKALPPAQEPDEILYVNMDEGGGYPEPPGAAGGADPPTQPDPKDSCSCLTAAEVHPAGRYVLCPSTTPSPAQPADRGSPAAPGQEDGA
In short: (§3)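 Single-point screen within a 226-kinase panel, with compound at 1 μM and ATP at 10 μM in all assays.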

[8] = species on record: Bos taurus; experiment: Activity of bovine PKA kinase at 1 uM
[9] = target: Ephrin type-A receptor 4 (Homo sapiens) (UniProt P54764); experiment: Activity of human EphA4 kinase at 1 uM
[10] = target: Ephrin type-B receptor 1 (Homo sapiens) (UniProt P54762); experiment: Activity of human EphB1 kinase at 1 uM; in short: as §1
[11] = target: MAP kinase-activated protein kinase 3 (Homo sapiens) (UniProt Q16644); experiment: Activity of human MAPKAP-K3 kinase at 1 uM
[12] = target: BDNF/NT-3 growth factors receptor (Homo sapiens) (UniProt Q16620); experiment: Activity of human TrkB kinase at 1 uM; in short: as §2
[13] = target: G protein-coupled receptor kinase 6 (Homo sapiens) (UniProt P43250); experiment: Activity of human GRK6 kinase at 1 uM
[14] = target: Serine/threonine-protein kinase WNK3 (Homo sapiens) (UniProt Q9BYP7); experiment: Activity of human WNK3 kinase at 1 uM
In short: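 Single-point screen in a 226-kinase panel run by an outside service. Test compound at 1 μM with ATP at 10 μM in every assay. Other assay conditions are not given.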

[15] = target: cGMP-dependent protein kinase 1 (Homo sapiens) (UniProt Q13976); experiment: Activity of human PKG1alpha kinase at 1 uM; in short: as §1
Sequence of cGMP-dependent protein kinase 1 (Homo sapiens) (Q13976 whole entry): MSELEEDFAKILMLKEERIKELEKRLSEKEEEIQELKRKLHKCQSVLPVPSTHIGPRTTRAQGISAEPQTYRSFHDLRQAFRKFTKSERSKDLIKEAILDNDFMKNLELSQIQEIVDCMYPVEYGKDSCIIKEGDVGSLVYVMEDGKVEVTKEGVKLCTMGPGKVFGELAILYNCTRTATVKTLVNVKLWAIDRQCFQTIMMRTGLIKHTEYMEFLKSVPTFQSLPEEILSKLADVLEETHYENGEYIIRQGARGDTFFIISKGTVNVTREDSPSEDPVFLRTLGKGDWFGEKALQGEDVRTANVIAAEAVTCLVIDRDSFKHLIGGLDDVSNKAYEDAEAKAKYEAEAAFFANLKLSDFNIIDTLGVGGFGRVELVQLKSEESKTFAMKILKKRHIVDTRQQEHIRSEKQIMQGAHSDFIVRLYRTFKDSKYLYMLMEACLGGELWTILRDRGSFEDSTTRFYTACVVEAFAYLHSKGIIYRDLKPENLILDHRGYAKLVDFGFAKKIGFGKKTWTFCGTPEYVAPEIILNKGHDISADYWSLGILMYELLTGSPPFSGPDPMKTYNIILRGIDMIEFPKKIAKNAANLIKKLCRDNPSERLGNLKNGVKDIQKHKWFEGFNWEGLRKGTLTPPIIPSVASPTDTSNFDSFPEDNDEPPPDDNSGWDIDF

[16] = target: Ephrin type-B receptor 2 (Homo sapiens) (UniProt P29323); experiment: Activity of human EphB2 kinase at 1 uM; in short: as §1
[17] = target: Protein kinase C epsilon type (Homo sapiens) (UniProt Q02156); experiment: Activity of human PKCepsilon kinase at 1 uM; in short: as §1
Sequence of Protein kinase C epsilon type (Homo sapiens) (Q02156 whole entry): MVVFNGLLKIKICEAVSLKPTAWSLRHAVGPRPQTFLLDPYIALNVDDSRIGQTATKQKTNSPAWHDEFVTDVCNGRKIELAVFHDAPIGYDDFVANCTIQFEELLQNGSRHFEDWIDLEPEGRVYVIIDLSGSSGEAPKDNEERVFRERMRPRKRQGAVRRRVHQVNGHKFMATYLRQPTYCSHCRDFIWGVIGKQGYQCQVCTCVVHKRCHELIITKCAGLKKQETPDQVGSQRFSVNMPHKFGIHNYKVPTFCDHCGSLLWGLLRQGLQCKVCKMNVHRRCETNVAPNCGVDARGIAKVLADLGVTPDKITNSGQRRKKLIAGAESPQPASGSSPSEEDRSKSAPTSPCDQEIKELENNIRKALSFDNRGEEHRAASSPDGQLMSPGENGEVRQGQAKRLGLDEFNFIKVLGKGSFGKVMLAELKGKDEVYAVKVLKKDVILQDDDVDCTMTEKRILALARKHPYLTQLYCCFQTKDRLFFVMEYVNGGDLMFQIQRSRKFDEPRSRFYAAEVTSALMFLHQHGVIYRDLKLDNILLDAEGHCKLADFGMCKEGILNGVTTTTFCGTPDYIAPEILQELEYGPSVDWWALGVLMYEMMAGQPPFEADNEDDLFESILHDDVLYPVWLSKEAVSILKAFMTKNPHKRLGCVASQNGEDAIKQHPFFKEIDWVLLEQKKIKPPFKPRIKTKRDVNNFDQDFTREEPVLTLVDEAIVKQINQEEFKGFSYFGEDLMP

[18] = test system: DLD-1; experiment: Antiproliferative activity against human DLD1 cells after 96 hrs by BrdU cell proliferation ELISA; type: functional, cell-based; settings: DLD-1, 96 h
In short: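 BrdU incorporation proliferation assay on cultured human tumor lines; IC50 values derived from growth inhibition.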

[19] = target: Homeodomain-interacting protein kinase 3 (Homo sapiens) (UniProt Q9H422); experiment: Activity of human HIPK3 kinase at 1 uM
Sequence of Homeodomain-interacting protein kinase 3 (Homo sapiens) (Q9H422 whole entry, looked up): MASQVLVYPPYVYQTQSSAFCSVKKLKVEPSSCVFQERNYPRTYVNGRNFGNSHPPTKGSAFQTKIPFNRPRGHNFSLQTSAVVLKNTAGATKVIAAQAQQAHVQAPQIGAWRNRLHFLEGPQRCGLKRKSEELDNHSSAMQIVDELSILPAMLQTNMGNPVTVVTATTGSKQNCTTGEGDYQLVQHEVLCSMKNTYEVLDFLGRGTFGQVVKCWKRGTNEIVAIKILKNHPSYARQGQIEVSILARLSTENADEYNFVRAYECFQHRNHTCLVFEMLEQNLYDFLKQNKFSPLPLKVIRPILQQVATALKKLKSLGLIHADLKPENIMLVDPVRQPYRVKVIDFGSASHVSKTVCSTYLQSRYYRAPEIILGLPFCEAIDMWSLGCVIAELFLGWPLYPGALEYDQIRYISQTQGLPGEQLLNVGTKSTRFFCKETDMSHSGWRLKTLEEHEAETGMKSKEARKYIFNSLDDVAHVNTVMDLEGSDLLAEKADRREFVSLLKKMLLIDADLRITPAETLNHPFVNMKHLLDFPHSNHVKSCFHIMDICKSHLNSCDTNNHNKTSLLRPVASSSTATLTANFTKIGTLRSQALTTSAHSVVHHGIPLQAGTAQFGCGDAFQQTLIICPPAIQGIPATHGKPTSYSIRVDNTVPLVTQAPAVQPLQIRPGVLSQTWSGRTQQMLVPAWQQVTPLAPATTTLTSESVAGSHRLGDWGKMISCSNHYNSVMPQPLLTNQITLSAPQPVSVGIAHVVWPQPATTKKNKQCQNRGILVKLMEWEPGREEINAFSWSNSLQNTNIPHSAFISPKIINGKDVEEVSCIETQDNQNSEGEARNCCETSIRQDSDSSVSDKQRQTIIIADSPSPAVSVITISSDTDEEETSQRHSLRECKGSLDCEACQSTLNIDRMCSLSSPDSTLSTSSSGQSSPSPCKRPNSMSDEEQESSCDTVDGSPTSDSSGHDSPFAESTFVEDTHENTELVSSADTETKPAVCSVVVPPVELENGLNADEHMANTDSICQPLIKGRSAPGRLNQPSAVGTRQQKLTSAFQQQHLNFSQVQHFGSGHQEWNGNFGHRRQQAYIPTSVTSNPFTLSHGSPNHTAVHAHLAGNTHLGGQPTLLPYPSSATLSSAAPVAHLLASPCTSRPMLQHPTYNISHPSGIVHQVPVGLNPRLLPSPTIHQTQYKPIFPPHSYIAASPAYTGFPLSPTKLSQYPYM

[20] = target: Serine/threonine-protein kinase 24 (Homo sapiens) (UniProt Q9Y6E0); experiment: Activity of human MST3 kinase at 1 uM
[21] = target: Dual specificity mitogen-activated protein kinase kinase 7 (Homo sapiens) (UniProt O14733); experiment: Activity of human MKK7-beta kinase at 1 uM
[22] = target: Casein kinase I homolog 1 (Saccharomyces cerevisiae S288c) (UniProt P23291); experiment: Activity of Saccharomyces cerevisiae CK1 kinase at 1 uM
[23] = target: Inhibitor of nuclear factor kappa-B kinase subunit alpha (Homo sapiens) (UniProt O15111); experiment: Activity of human IKKalpha kinase at 1 uM; in short: as §1
Sequence of Inhibitor of nuclear factor kappa-B kinase subunit alpha (Homo sapiens) (O15111 whole entry): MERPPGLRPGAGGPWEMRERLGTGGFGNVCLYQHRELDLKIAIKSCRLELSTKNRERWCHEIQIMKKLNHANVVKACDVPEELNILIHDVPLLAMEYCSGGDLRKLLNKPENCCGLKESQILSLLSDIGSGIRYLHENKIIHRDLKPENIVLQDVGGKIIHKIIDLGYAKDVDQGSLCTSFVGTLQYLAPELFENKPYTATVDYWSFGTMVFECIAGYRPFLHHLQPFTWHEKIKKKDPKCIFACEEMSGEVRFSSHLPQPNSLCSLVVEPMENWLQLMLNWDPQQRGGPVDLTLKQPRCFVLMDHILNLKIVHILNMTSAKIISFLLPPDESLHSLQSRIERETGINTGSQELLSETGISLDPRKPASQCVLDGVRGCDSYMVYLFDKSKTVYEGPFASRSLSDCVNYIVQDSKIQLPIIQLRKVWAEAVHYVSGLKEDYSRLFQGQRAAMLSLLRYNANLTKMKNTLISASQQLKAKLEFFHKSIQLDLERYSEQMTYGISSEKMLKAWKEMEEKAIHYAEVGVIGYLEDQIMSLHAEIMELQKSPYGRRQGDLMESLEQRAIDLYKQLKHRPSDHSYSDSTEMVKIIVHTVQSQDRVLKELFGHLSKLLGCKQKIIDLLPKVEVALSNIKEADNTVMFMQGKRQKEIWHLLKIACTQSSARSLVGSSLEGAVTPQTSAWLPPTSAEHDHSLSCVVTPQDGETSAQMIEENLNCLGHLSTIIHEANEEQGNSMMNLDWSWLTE

[24] = target: Insulin-like growth factor 1 receptor (Homo sapiens) (UniProt P08069); experiment: Activity of human IGF1R kinase at 1 uM
[25] = target: Ephrin type-A receptor 1 (Homo sapiens) (UniProt P21709); experiment: Inhibition of EphA1 kinase at 1 uM; in short: as §3
[26] = species on record: Homo sapiens; experiment: Activity of human CDK5/p35 kinase at 1 uM
[27] = test system: Mus musculus; experiment: Toxicity in human HCT116 cells xenografted into athymic nude NCR nu/nu mouse assessed as decrease in body weight at 30 mg/kg, QD after 21 days; type: organism-based, HCT-116; design: dose 30 mg/kg; scale not given: the % may be the effect or the level left; settings: in vivo, 504 h
In short: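 Female athymic nude NCR nu/nu mice were given HCT-116 cells (1 × 10^6) s.c. in the right flank. Drug in 10% hydroxypropyl-β-cyclodextrin/5% sodium bicarbonate was given orally (QD or BID) for 21 days. Body weight loss was recorded at the end of treatment, and neutrophil counts were also followed for the BID regimen.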

Sequence of Serine/threonine-protein kinase DCLK2 (Homo sapiens) (Q8N568 whole entry): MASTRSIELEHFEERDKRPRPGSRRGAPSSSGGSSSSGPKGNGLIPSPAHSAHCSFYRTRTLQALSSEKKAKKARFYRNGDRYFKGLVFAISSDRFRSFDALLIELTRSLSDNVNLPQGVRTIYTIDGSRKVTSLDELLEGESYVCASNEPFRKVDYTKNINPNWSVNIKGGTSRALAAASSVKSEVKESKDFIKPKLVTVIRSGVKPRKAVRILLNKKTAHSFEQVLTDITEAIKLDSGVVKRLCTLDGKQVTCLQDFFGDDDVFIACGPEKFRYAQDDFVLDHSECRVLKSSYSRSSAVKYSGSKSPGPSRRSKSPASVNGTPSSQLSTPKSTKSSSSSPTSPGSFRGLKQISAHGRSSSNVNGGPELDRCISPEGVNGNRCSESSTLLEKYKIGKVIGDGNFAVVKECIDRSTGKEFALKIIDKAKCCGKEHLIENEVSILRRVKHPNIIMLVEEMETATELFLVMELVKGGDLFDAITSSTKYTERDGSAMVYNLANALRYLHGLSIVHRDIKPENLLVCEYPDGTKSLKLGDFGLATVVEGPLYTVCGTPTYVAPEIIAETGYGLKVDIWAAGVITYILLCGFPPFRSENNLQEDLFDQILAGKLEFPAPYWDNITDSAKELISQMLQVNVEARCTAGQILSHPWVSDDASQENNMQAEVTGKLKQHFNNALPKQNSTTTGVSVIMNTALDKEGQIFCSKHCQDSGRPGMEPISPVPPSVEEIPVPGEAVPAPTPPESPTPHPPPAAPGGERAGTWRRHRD

## O=C(O)c1ccc(Nc2ncc3c(n2)-c2ccc(Cl)cc2C(c2c(F)cccc2F)=NC3)cc1 [MLN-8054]
[1]
  Activity: 103%
[2]
  Activity: 108%
[3]
  Activity: 105%
[4]
  Activity: 95%
[5]
  Activity: 94%
[6]
  Activity: 105%
[7]
  inhibition: 59%
[8]
  Activity: 86%
[9]
  Activity: 90%
[10]
  Activity: 35%
[11]
  Activity: 104%
[12]
  Activity: 112%
[13]
  Activity: 110%
[14]
  Activity: 88%
[15]
  Activity: 103%
[16]
  Activity: 69%
[17]
  Activity: 123%
[18]
  IC50: 1.43 µM
[19]
  Activity: 111%
[20]
  Activity: 107%
[21]
  Activity: 95%
[22]
  Activity: 115%
[23]
  Activity: 114%
[24]
  Activity: 88%
[25]
  inhibition: 71%
[26]
  Activity: 100%
[27]
  Activity: < 2%
